We go through 18 molecules from ChEMBL document CHEMBL4130606, “Ophiobolins from the Mangrove Fungus Aspergillus ustus” (J Nat Prod, 2018).

One test has as its system MDA-MB-231. Put plainly: Cytotoxicity against human MDA-MB-231 cells after 72 hrs by MTT assay. Conditions: MDA-MB-231, 72 h. The format is functional, cell-based. (Tetrazolium assays rely on reduction of a dye to a coloured formazan, in cell work by metabolically active cells.)
Another test deals with MCF7. Description: Cytotoxicity against human MCF7 cells after 72 hrs by MTT assay. Type of test: functional, cell-based. Conditions: MCF7, 72 h. The procedure, abridged: (§1)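 MTT viability assay on human cell lines, with values given as IC50. Lines used: gemcitabine-resistant pancreatic cancer G3K, breast adenocarcinoma MCF-7, its adriamycin-resistant subline MCF-7/Adr, triple-negative breast cancer MDA-MB-231, nontumorigenic breast epithelial MCF10A, non-small-cell lung cancer A549, and promyelocytic leukemia HL-60.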

A short description of test [1]: Cytotoxicity against human G3K cells after 72 hrs by MTT assay. Type of test: functional, cell-based. The procedure, abridged:
as §1

A further test relates to NCI/ADR-RES. Description: Cytotoxicity against human MCF7/ADR cells after 72 hrs by MTT assay. The format is functional, cell-based. In short, it runs like this:
as §1

In the next test the test system is Candida albicans. Put plainly: Antimicrobial activity against Candida albicans ATCC 10231 at 1 ug after 24 hrs by paper disc agar diffusion method. The format is functional, organism-based. (In general: Agar diffusion results depend on both activity and mobility in agar.)
A further test deals with Pseudomonas aeruginosa. Put plainly: Antimicrobial activity against Pseudomonas aeruginosa ATCC 10145 at 1 ug after 24 hrs by paper disc agar diffusion method. Type of test: functional, organism-based.
The test system of the next test is Bacillus subtilis. Put plainly: Antimicrobial activity against Bacillus subtilis ATCC 6051 at 1 ug after 24 hrs by paper disc agar diffusion method. Type of test: functional, organism-based.
A further test relates to HL-60. Description: Cytotoxicity against human HL60 cells after 72 hrs by MTT assay. Type of test: functional, cell-based. Conditions: HL-60, 72 h. The procedure, abridged: as §1
In another test the test system is A549. Description: Cytotoxicity against human A549 cells after 72 hrs by MTT assay. Conditions: A549, 72 h. The format is functional, cell-based. In short, it runs like this:
as §1

In a further test the test system is Klebsiella aerogenes. Put plainly: Antimicrobial activity against Enterobacter aerogenes ATCC 13048 at 1 ug after 24 hrs by paper disc agar diffusion method. Type of test: functional, organism-based.
The next test relates to Escherichia coli. Description: Antimicrobial activity against Escherichia coli ATCC 11775 at 1 ug after 24 hrs by paper disc agar diffusion method. The format is functional, organism-based. Conditions: DSM 30083 = JCM 1649 = ATCC 11775.
The test system of a further test is MCF-10A. Put plainly: Cytotoxicity against human MCF10A cells after 72 hrs by MTT assay. Type of test: functional, cell-based. The procedure, abridged: as §1

Counter-ions that a name gives are not always drawn. Activity calls are given as the source filed them. The rule behind the calls is not given here. A value given as a limit tells only on which side of the number the result lay.

The term IC50 denotes the concentration that gives 50% inhibition. Low readings indicate greater potency in that assay, high ones weaker potency in that assay. As to `CC(C)=C/C=C\[C@H](C)[C@H]1CC[C@]2(C)C[C@H]3[C@@H]4/C(=C\C[C@@H]12)CO[C@@H]4C[C@@]3(C)O`, the IC50 in the test with MDA-MB-231 was > 40 µM; in the test on MCF7, > 40 µM; in test [1], > 20 µM; in the test with NCI/ADR-RES, > 40 µM.
Regarding `CC(C)=C/C=C\[C@H](C)[C@H]1CC[C@]2(C)CC3=C(C(=O)C[C@H]3C)/C(CO)=C\C[C@@H]12`, the half-maximal inhibitory concentration (IC50) in the test on MDA-MB-231 is > 40 µM; in the test on MCF7, > 40 µM; in test [1] it was > 20 µM; in the test with NCI/ADR-RES it was > 40 µM.
With `CC(C)=C/C=C\[C@H](C)[C@H]1CC[C@]2(C)C[C@@H]3C(C)=CC(=O)[C@H]3/C(CO)=C\C[C@@H]12`, the IC50 was > 20 µM in the test with MDA-MB-231; > 40 µM in the test on MCF7; 1.9 µM in [1]; > 50 µM with HL-60; > 50 µM with A549; > 40 µM in the test with NCI/ADR-RES. Moreover, the result in the test with Candida albicans, in the test with Pseudomonas aeruginosa, in the test on Bacillus subtilis, with Klebsiella aerogenes and in the test with Escherichia coli was inactive.
Take `CC(C)=C/C=C\[C@H](C)[C@H]1CC[C@]2(C)C[C@@H]3C(C)=CC(=O)[C@H]3/C(C=O)=C\C[C@@H]12`: the 50% inhibitory concentration (IC50) is > 40 µM in the test on MCF-10A; 11.6 µM in the test with MDA-MB-231; 15.4 µM in the test on MCF7; 16.8 µM in test [1]; 35.4 µM in the test on NCI/ADR-RES. Further, the outcome in the test on Candida albicans, in the test on Pseudomonas aeruginosa, with Bacillus subtilis, in the test with Klebsiella aerogenes and in the test on Escherichia coli was inactive.
For the molecule `CC(C)=C/C=C\[C@H](C)[C@H]1CC[C@]2(C)C[C@H]3[C@@H](C(=O)C[C@@]3(C)O)/C(C=O)=C\C[C@@H]12`, the IC50 in the test with MCF-10A was > 40 µM; in the test with MDA-MB-231, 4.1 µM; with MCF7, 12.8 µM; in test [1], 6.8 µM; in the test on NCI/ADR-RES, 26.1 µM. The result in the test with Candida albicans, in the test on Pseudomonas aeruginosa, in the test with Bacillus subtilis, with Klebsiella aerogenes and in the test on Escherichia coli was inactive.
Consider `COc1cccc2c1C(=O)c1c(O)c3c(c(O)c1C2=O)C[C@@](O)(C(=O)CO)C[C@@H]3O[C@H]1C[C@H](N)[C@H](O)[C@H](C)O1` [DOXORUBICIN HYDROCHLORIDE], for which the IC50 amounted to 0.2 µM in the test with MCF-10A, 0.1 µM in the test on MCF7, 45 µM in [1] and 2.9 µM in the test on NCI/ADR-RES.
As to `CO[C@H]1C[C@H]2[C@@H]([C@@H](C)/C=C\C=C(C)C)CC[C@]2(C)C[C@H]2[C@H]3C1=CO[C@H]3C[C@@]2(C)O`, the IC50 was > 40 µM with MDA-MB-231, > 40 µM in the test on MCF7, > 20 µM in test [1] and > 40 µM in the test with NCI/ADR-RES.
Take `CO[C@H]1O[C@@]2(OC)C[C@@](C)(O)[C@H]3C[C@@]4(C)CC[C@H]([C@@H](C)/C=C\C=C(C)C)[C@@H]4C/C=C/1[C@H]32` [OPHIOBOLIN O]: the outcome with Candida albicans, in the test with Pseudomonas aeruginosa, with Bacillus subtilis, in the test with Klebsiella aerogenes and in the test on Escherichia coli was inactive. Besides, the IC50 in the test with HL-60 stood at 1.7 µM; with A549, 2.4 µM.
In the case of `CO[C@@H]1O[C@@]2(OC)C[C@@](C)(O)[C@H]3C[C@@]4(C)CC[C@H]([C@@H](C)/C=C\C=C(C)C)[C@@H]4C/C=C/1[C@H]32`, the outcome with Candida albicans, in the test with Pseudomonas aeruginosa, with Bacillus subtilis, with Klebsiella aerogenes and with Escherichia coli was inactive. The results for the IC50 in the test with HL-60 and with A549 were 0.8 µM and 0.6 µM, respectively.
With `CC(C)=C/C=C\[C@H](C)[C@H]1CC[C@]2(C)C[C@H]3[C@H](C(=O)C[C@@]3(C)O)/C(C)=C\C[C@@H]12`, the IC50 with HL-60 turned out to be 7 µM; with A549, 15.1 µM.
For the molecule `CC(C)=C/C=C\[C@H](C)[C@H]1CC[C@]2(C)C[C@H]3[C@H]4/C(=C\C[C@@H]12)C(=O)O[C@H]4C[C@@]3(C)O`, the IC50 in the test on MDA-MB-231 was > 40 µM; with MCF7 it was > 40 µM; in test [1], > 20 µM; in the test with HL-60, > 50 µM; in the test on A549 it was > 50 µM; in the test on NCI/ADR-RES, > 40 µM. The outcome with Candida albicans, in the test on Pseudomonas aeruginosa, in the test on Bacillus subtilis, in the test on Klebsiella aerogenes and in the test with Escherichia coli was inactive.
For the molecule `CC(C)=C/C=C\[C@H](C)[C@H]1CC[C@]2(C)C[C@H]3[C@@H]4/C(=C\C[C@@H]12)C(=O)O[C@]4(O)C[C@@]3(C)O`, the IC50 in the test on MDA-MB-231 is > 40 µM; in the test with MCF7, > 40 µM; in test [1] it was > 20 µM; with NCI/ADR-RES it was > 40 µM. Also, the result in the test with Candida albicans, in the test on Pseudomonas aeruginosa, in the test with Bacillus subtilis, with Klebsiella aerogenes and in the test on Escherichia coli was inactive.
In the case of `CO[C@@H]1O[C@]2(OC)C[C@@](C)(O)[C@H]3C[C@@]4(C)CC[C@H]([C@@H](C)/C=C\C=C(C)C)[C@@H]4C/C=C/1[C@@H]32`, the IC50 is > 40 µM in the test on MCF-10A; 18.5 µM with MDA-MB-231; 13.2 µM in the test with MCF7; 19.1 µM in [1]; 5.4 µM in the test on NCI/ADR-RES. Also, the outcome with Candida albicans, with Pseudomonas aeruginosa, in the test on Bacillus subtilis, in the test on Klebsiella aerogenes and with Escherichia coli was inactive.
On to `CC(C)=C/C=C\[C@H](C)[C@H]1CC[C@]2(C)CC3=C(C(=O)C[C@H]3C)/C(C=O)=C\C[C@@H]12`, for which the IC50 in the test with MDA-MB-231 was 39.8 µM; in the test on MCF7, > 40 µM; in [1], > 20 µM; in the test with NCI/ADR-RES, > 40 µM.
`CC(C)=C/C=C\[C@H](C)[C@H]1CC[C@]2(C)C[C@H]3[C@H](C(=O)C[C@@]3(C)O)/C(C=O)=C\C[C@@H]12`: the 50% inhibitory concentration (IC50) was 8.4 µM in the test with MCF-10A; 5.9 µM in the test with MDA-MB-231; 5.1 µM in the test on MCF7; > 20 µM in [1]; 4.1 µM in the test with NCI/ADR-RES.
Take `CC(C)=C/C=C\[C@H](C)[C@H]1CC[C@]2(C)C[C@@H]3C(C)=CC(=O)[C@@H]3/C(C=O)=C\C[C@@H]12`: the 50% inhibitory concentration (IC50) in the test on MCF-10A is > 40 µM; in the test with MDA-MB-231, 14.1 µM; in the test with MCF7, 22.9 µM; in test [1], 9.5 µM; in the test on NCI/ADR-RES it was 34.6 µM.
For `CC1=CC(=O)[C@H]2/C(C=O)=C\C[C@H]3[C@@H]([C@@H](C)/C=C\[C@@H](O)C(C)(C)O)CC[C@]3(C)C[C@H]12`, the IC50 came to 7.2 µM in the test on HL-60 and 33.8 µM with A549.
Regarding `CO[C@H]1O[C@]2(OC)C[C@@](C)(O)[C@H]3C[C@@]4(C)CC[C@H]([C@@H](C)/C=C\C=C(C)C)[C@@H]4C/C=C/1[C@@H]32`, the IC50 is > 40 µM with MCF-10A; 21.4 µM with MDA-MB-231; 9.4 µM in the test on MCF7; > 20 µM in test [1]; 7.9 µM with NCI/ADR-RES. Besides, the result in the test on Candida albicans, in the test on Pseudomonas aeruginosa, in the test on Bacillus subtilis, with Klebsiella aerogenes and in the test on Escherichia coli was inactive.
